ChEMBL document CHEMBL1121812, “Promotion of carbohydrate oxidation in the heart by some phenylglyoxylic acids” (1981)

Columns and labels:
[1] = biological target: T1, Pyruvate dehydrogenase kinase (Rattus norvegicus) (UniProt Q63065+A6IPZ9+Q64536+O54937); assay: Pyruvate dehydrogenase active/ Pyruvate dehydrogenase total was measured by sc administering the DCA in rat at a dose of 1.2 mmol/kg; type: functional, organism-based
Summary of the method: (§1)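 Hearts frozen in liquid N2, powdered, homogenized in ice-cold phosphate/EDTA/DTT/pyruvate medium. PDH active assayed directly; PDH total after 20 min at 30 °C with 5 mM MgCl2, 2.5 mM CaCl2. 14CO2 from 0.1 mM [1-14C]pyruvate with CoA, NAD, TPP at 30 °C; expressed as % PDH active/total; ≥3 rats/group.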

[2] = biological target: T1, Pyruvate dehydrogenase kinase (Rattus norvegicus); assay: Pyruvate dehydrogenase activity in vivo was measured following subcutaneous administration of 1.2 mmol/kg; type: functional, organism-based; summary of the method: as §1
[3] = biological target: T1, Pyruvate dehydrogenase kinase (Rattus norvegicus); assay: Tested for pyruvate oxidation in rat diaphragm, measured as % conversion of [14C]pyruvate to 14CO2 at 0.5 mM concentration of DCA (dichloroacetic acid); type: functional, tissue-based
Summary of the method: (§2)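 Rat diaphragm cut into four portions, each weighed and preincubated 1 h at 37 °C in Krebs-Ringer bicarbonate, pH 7.4, gassed O2/CO2 (18:1), alone (control) or with compound. Then 4 mM (final) 1- or 2-14C sodium pyruvate added, 1 h at 37 °C. Stopped with H2SO4; 14CO2 trapped in hyamine hydroxide, scintillation counted. Tissue-free blanks included. Reported as percent stimulation versus control.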

[4] = biological target: T1, Pyruvate dehydrogenase kinase (Rattus norvegicus); assay: Tested for pyruvate oxidation in rat diaphragm, measured as % conversion of [14C]pyruvate to 14CO2 at 2 mM concentration; type: functional, tissue-based; summary of the method: as §2
[5] = biological target: T1, Pyruvate dehydrogenase kinase (Rattus norvegicus); assay: Percent Stimulation of pyruvate oxidation in rat diaphragm was measured at 2 mM concentration of DCA (dichloroacetic acid); type: functional, tissue-based; summary of the method: as §2
Rattus norvegicus [6] = assay: Pyruvate dehydrogenase activity in vivo was measured following subcutaneous administration of 1.2 mmol/kg of the DCA in rat at a dose of 1.2 mmol/kg; type: functional; summary of the method: as §1
Rattus norvegicus [7] = species: Rattus norvegicus; assay: (§3) Compound was tested in vitro for pyruvate oxidation in rat diaphragm, measured as % conversion of [14C]pyruvate to 14CO2 at 2 mM concentration of DCA (dichloroacetic acid); type: functional; summary of the method: as §2
Rattus norvegicus [8] = assay: Pyruvate dehydrogenase active/ Pyruvate dehydrogenase total was measured by sc administering the compound in rat at a dose of 1.2 mmol/kg; type: functional; summary of the method: as §1
Rattus norvegicus [9] = species: Rattus norvegicus; assay: Percent Stimulation of pyruvate oxidation in Rat by the compound was measured at 2 mM concentration of DCA (dichloroacetic acid); type: functional; summary of the method: as §2
Rattus norvegicus [10] = species: Rattus norvegicus; assay: Compound was tested in vitro for pyruvate oxidation in Rat, measured as % conversion of [14C]pyruvate to 14CO2 at 0.5 mM concentration of DCA (dichloroacetic acid); type: functional; summary of the method: as §2
Rattus norvegicus [11] = species: Rattus norvegicus; assay: Percent stimulation of pyruvate oxidation in rat diaphragm by the compound was measured at 2 mM concentration; type: functional; summary of the method: as §2
Rattus norvegicus [12] = species: Rattus norvegicus; assay: Percent Stimulation of pyruvate oxidation in rat diaphragm by the compound was measured at 2 mM concentration; type: functional; summary of the method: as §2
[13] = system: pyruvate dehydrogenase (Rattus norvegicus); assay: Tested for pyruvate oxidation in rat diaphragm, measured as % conversion of [14C]pyruvate to 14CO2 at 5 mM concentration
[14] = system: Pyruvate dehydrogenase complex (Rattus norvegicus); assay: Tested for pyruvate oxidation in rat diaphragm, measured as % conversion of [14C]pyruvate to 14CO2 at 2 mM concentration
Rattus norvegicus [15] = species: Rattus norvegicus; assay: as §3; type: functional; summary of the method: as §2; remark: listed apart in the source
Rattus norvegicus [16] = species: Rattus norvegicus; assay: Percent Stimulation of pyruvate oxidation in Rat by the compound was measured at 0.5 mM concentration of DCA (dichloroacetic acid); type: functional; summary of the method: as §2

SMILES | PDH active/PDH total [1] [%] | PDH active/PDH total [2] [%] | Stimulation [3] [%] | Stimulation [4] [%] | Stimulation [5] [%] | Stimulation [13] [%] | also measured
O=C(O)C(=O)c1cc(I)c(O)c(I)c1 | 87 | 12 | 5 | 85 | 120 |  | 
NC(C(=O)O)c1ccccc1 (stereo not given) |  |  |  |  |  |  | PDH active/PDH total (Rattus norvegicus [8]): 13%; Stimulation (Rattus norvegicus [9]): 90%
COc1ccc(C(N)C(=O)O)cc1 (stereo in doubt; L-27) [listing 1 of 2 here] |  |  |  |  |  |  | Stimulation (Rattus norvegicus [10]): 79%; Stimulation (Rattus norvegicus [9]): 122%; Stimulation (Rattus norvegicus [11]): 124%
O=C(O)C(=O)c1ccc(O)cc1 | 96 | 12 | 63 |  | 142 |  | Stimulation (Rattus norvegicus [12]): 80%
CN(C)c1ccc(C(=O)C(=O)O)cc1 |  |  | 1 |  | 156 | 16 | Stimulation (Rattus norvegicus [12]): -5%
COc1ccc(C(N)C(=O)O)cc1 (stereo in doubt; D-28) [listing 1 of 2 here] |  |  |  |  |  |  | Stimulation (Rattus norvegicus [9]): 108%; Stimulation (Rattus norvegicus [11]): 17%
NC(=O)c1ccc(C(=O)C(=O)O)cc1 |  |  |  |  | 200 | 20 | Stimulation (Rattus norvegicus [12]): 11%
O=C(O)C(=O)c1ccccc1 | 87 | 38 | 42 | 85 | 219 |  | 
COc1ccc(C(=O)C(=O)O)cc1 | 97 | 49 | 62 | 132 | 161 |  | Stimulation (Rattus norvegicus [12]): 132%
NC(C(=O)O)c1ccc(Cl)cc1 (stereo not given) | 90 | 43 | 43 | 102 | 99 |  | 
O=C(O)C(=O)c1ccc(Cl)cc1 |  |  |  |  |  | 71 | Stimulation (Rattus norvegicus [7]): 48%; Stimulation (Rattus norvegicus [15]): 82%
N[C@H](C(=O)O)c1ccc(O)cc1 (stereo in doubt; D-26) [OXFENICINE] |  |  |  |  |  |  | Stimulation (Rattus norvegicus [9]): 130%; Stimulation (Rattus norvegicus [11]): 26%
N[C@H](C(=O)O)c1ccc(O)cc1 (stereo in doubt; L-25) [OXFENICINE] |  |  |  |  |  |  | Stimulation (Rattus norvegicus [16]): 84%; Stimulation (Rattus norvegicus [9]): 123%; Stimulation (Rattus norvegicus [11]): 136%
COc1ccccc1C(=O)C(=O)O |  |  |  |  | 163 | -2 | Stimulation (Rattus norvegicus [12]): -10%
O=C(O)C(=O)c1ccc(CO)cc1 |  |  | 12 | 23 | 108 |  | 
Cc1cc(C(=O)C(=O)O)ccc1O | 89 | 31 | 2 | 21 | 107 |  | 
CCS(=O)(=O)Nc1ccc(C(=O)C(=O)O)cc1 |  |  | 16 | 22 | 100 |  | 
C=CCc1cc(C(=O)C(=O)O)ccc1O | 90 | 11 | 11 | 29 | 120 |  | 

More lines, main results first:

PDH active/PDH total [1] [%] | PDH active/PDH total [2] [%] | Stimulation [3] [%] | Stimulation [4] [%] | Stimulation [5] [%] | Stimulation [13] [%] | SMILES | also measured
 | 50 | 20 | 43 |  |  | Cc1ccc(C(=O)C(=O)O)cc1 | PDH active/PDH total (Rattus norvegicus [6]): 97%; Stimulation (Rattus norvegicus [7]): 100%
 |  | 24 | 36 | 95 |  | Cc1ccc(C(N)C(=O)O)cc1 (stereo not given) | 
96 | 14 | 76 | 113 | 200 |  | CCCCSc1ccc(C(=O)C(=O)O)cc1 | 
82 | 73 | 164 | 231 | 158 |  | CCSc1ccc(C(=O)C(=O)O)cc1 | 
82 | 69 |  |  | 101 | 154 | CSc1ccc(C(=O)C(=O)O)cc1 | Stimulation [14]: 123%
87 | 26 |  |  |  |  | N[C@H](C(=O)O)c1ccc(O)cc1 (stereo in doubt; D-26) | 
96 | 51 | 26 | 162 | 200 |  | CC(C)Sc1ccc(C(=O)C(=O)O)cc1 | 
87 | 11 |  |  |  | -14 | COc1ccc(C(N)C(=O)O)cc1 (stereo in doubt; D-28) [listing 2 of 2 here] | 
90 | 5 |  |  |  | 115 | COc1ccc(C(N)C(=O)O)cc1 (stereo in doubt; L-27) [listing 2 of 2 here] | 
87 | 82 |  |  |  |  | N[C@H](C(=O)O)c1ccc(O)cc1 (stereo in doubt; L-25) | 
76 | 20 |  |  | 132 | 28 | CSc1ccc(C(N)C(=O)O)cc1 (racemic) | Stimulation (Rattus norvegicus [12]): 65%
80 | 5 |  |  | 132 | 24 | CCSc1ccc(C(N)C(=O)O)cc1 (racemic) | Stimulation (Rattus norvegicus [12]): 20%
